# In PubChem BioAssay:
# Values without a mark were called inactive.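 The calls were made as follows: active = growth inhibition above 25% in both replicates, a cutoff set 3 SD above the mean; inconclusive = above 25% in only one replicate; inactive = the rest.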
# Test: S. cerevisiae growth inhibition in permissive medium (OD615), pilot counter-assay for S. cerevisiae lifespan shortening project, permissive growth control (AID 705)
# Conditions: OD615, 24 h, at 10 µM, active compounds read high
# Procedure, shortened: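 System: engineered DeaD yeast; Medium: permissive raffinose/galactose medium; Compound dosing: 10 µM single dose, 0.25% DMSO; Incubation: 4 h cell pre-growth, 24 h exposure at 30 °C; Technique: OD at 615 nm; Evaluation: growth inhibition from lowered OD615 after 24 h.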
row,SMILES,growth inhibition
1,O=C1C(O)CC2c3ccccc3CC3(CCCC3)N12 (stereo not given),-14.1%
2,Cc1ccc(OCC(=O)n2nc(C)cc2C)c(Br)c1,-17.8%
3,Cc1c(C(=O)N2CCN(CCc3ccccc3)CC2)oc2ccccc12,-0.01%
4,c1ccc2cc3[nH]c(CN4CCCCC4)nc3cc2c1,-19.8%
5,Cc1ccc(-n2nc(C)c3c(C)c(CCC(=O)NCc4ccco4)c(C)nc32)cc1,-15%
6,Cn1c(=O)c2c(nc(CN3CCOCC3)n2CCCO)n(C)c1=O,-5.86%
7,CCCCNC(=O)c1ccc2nc(-c3ccco3)c(-c3ccco3)nc2c1,-4.73%
8,Cc1ccnc(N2C(=O)c3ccccc3C2Nc2ccccc2Cl)c1 (stereo not given),-15.2%
9,CN(CCNC(=O)Cn1c(=O)sc2ccccc21)Cc1ccccc1,-1.18%
10,CCOC(=O)c1c(C)oc2cc(Br)c(OC(C)C(=O)OCC)cc12 (stereo not given),-10.4%
11,Oc1c(C(c2cccc(F)c2)N2CCN(Cc3ccccc3)CC2)sc2ncnn12 (stereo not given),-6.58%
12,O=C(C1CC(=O)N(C2CCCC2)C1)N1CCN(c2ccc(F)cc2)CC1 (stereo not given),-1.42%
13,CCCCCSc1nc2c(c(=O)[nH]c(=O)n2C)n1C(C)C,-8.31%
14,O=C(C(Cc1ccccc1)n1cccc1)N1CCc2ccccc21 (stereo not given),-16.3%
15,CCOC(=O)C1=C(O)/C(=C/N(C)C)N=C1C,4.34%
16,Cc1cc(C(=O)NC2CCCC2)on1,-11.8%
17,Cc1onc(-c2ccccc2Cl)c1C(=O)NCc1ccc2c(c1)cc(C)n2C,-6.07%
18,CCN(CCCNC(=O)Cn1cc2c(n1)CCCC2)c1cccc(C)c1,-4.97%
19,COc1ccc(C2NC(=O)c3n[nH]c(C)c32)c(OC)c1 (stereo not given),-1.65%
20,S=c1nc(-c2ccccc2)n(CCCn2ccnc2)c2c1CCCC2,-6.46%

row,SMILES,growth inhibition
1,CC1CCN(CC(C)OC(=O)c2ccc3c(c2)OCCO3)CC1 (stereo not given),-8.49%
2,CCN1CCCC(NC(=O)c2scc3c2CCCC3)C1 (stereo not given),-8.03%
3,Cc1ccc(CNC(=O)CCS(=O)(=O)c2cccc3nsnc23)cc1,-2.81%
4,COC(=O)C1(C)NC(=O)c2ccccc2N1 (stereo not given),-6.57%
5,COC(=O)c1ccccc1NS(=O)(=O)c1cn(C)c(=O)n(C)c1=O,-1.82%
6,CCOC(=O)c1ccc(NC(=O)CCC(=O)OC)cc1,5.7%
7,COCCNS(=O)(=O)c1cccc2cccnc12,-1.37%
8,CCOC(=O)N1CCC(NC(=O)C2CCCCN2S(=O)(=O)c2ccc(F)cc2)CC1 (stereo not given),-12.5%
9,COc1cc(NC(=O)C2CCCC2)c(OC)cc1Cl,-8.4%
10,CC(=O)NC(CCS(C)(=O)=O)C(=O)Nc1cc(Cl)ccc1Cl (stereo not given),-14.6%
11,COc1cc(NC(=O)Cn2ncc3c2-c2ccccc2OC3)cc(OC)c1OC,-6.13%
12,COc1ccccc1-c1nnc(NC(=O)C(C)SC2=NCCS2)s1 (stereo not given),5.92%
13,C=CCn1c(=NC(=O)C2CC2)sc2cc(NC(C)=O)ccc21,-3%
14,Cc1nc(N2CCN(C)CC2)c2sc(=S)n(-c3ccccc3)c2n1,-1.92%
15,CC(=O)Nc1sc(N)nc1-c1ccccc1,-7.75%
16,CCCc1cc(C(=O)Nc2sc3c(c2C(=O)OCC)CCCC3)no1,-19%
17,CCCCN(C)CCNC(=O)Cn1c(=O)sc2ccccc21,-0.71%
18,COc1cccc(C(=O)NCC(c2cccnc2)N2CCN(c3ccccc3OC)CC2)c1 (stereo not given),1.37%
19,COc1ccc(CSc2nnnn2Cc2ccccc2)cc1OC,0.115%
20,COc1ccc(NC(=O)Nc2cccc(OC)c2)cc1,-3.64%
